This note sets out measurements from ChEMBL document CHEMBL1157607, “Piracetam defines a new binding site for allosteric modulators of alpha-amino-3-hydroxy-5-methyl-4-isoxazole-propionic acid (AMPA) receptors” (J Med Chem, 2010).

Test [1] is described as follows: Binding affinity to subsite B/B' and subsite C/C' in S1S2 domain of GluA2 receptor expressed in Escherichia coli by crystallography. In a few lines:
(§1)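 GluA2 S1S2 domain (flip form via N754S, GluA2i) expressed in E. coli Origami B (DE3) cells, IPTG 0.5 mM final at 20°C for 20 h. Purified by Ni-NTA, sizing and ion exchange with glutamate in all buffers. Protein at 0.3 mM with 10 mM glutamate, ligand 5 mM final. Co-crystals grown by hanging drop at 4°C against 16–18% PEG 8K, 0.1 M sodium cacodylate, 0.1–0.15 M zinc acetate, pH 6.5.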

Test [2] is described as follows: Binding affinity to subsite C/C' in S1S2 domain of GluA2 receptor expressed in Escherichia coli by crystallography. In short, it runs like this:
as §1

Test [3] is described as follows: Binding affinity to subsite A in S1S2 domain of GluA2 receptor expressed in Escherichia coli by crystallography. In a few lines: as §1

Calls of active or inactive are those of the source. No cut-off for these calls is given here.

On to `NS(=O)(=O)c1cc2c(cc1Cl)NC(C(Cl)Cl)NS2(=O)=O` (stereo not given), for which the outcome in test [1] was Active.

In the case of `NS(=O)(=O)c1cc2c(cc1C(F)(F)F)NCNS2(=O)=O`, the result in test [2] was Active.

For `O=C1c2cc3c(cc2OC2CCCN12)OCCO3` (stereo not given), the result in test [3] and in test [1] was Active.

For `CC1Nc2ccc(Cl)cc2S(=O)(=O)N1` (stereo not given), the outcome in test [2] was Active.

On to `C=CCSCC1Nc2cc(Cl)c(S(N)(=O)=O)cc2S(=O)(=O)N1` (stereo not given), for which the outcome in test [1] was Active.

Regarding `COc1ccc(C(=O)N2CCCC2=O)cc1`, the outcome in test [3] and in test [1] was Active.

Take `NS(=O)(=O)c1cc2c(cc1Cl)NC(C1CC3C=CC1C3)NS2(=O)=O` (stereo not given): the result in test [1] was Active.

For `NS(=O)(=O)c1cc2c(cc1Cl)NCNS2(=O)=O`, in test [2], the outcome was Active.
